From ChEMBL document CHEMBL4480427, “Further insights of selenium-containing analogues of WC-9 against Trypanosoma cruzi” (Bioorg Med Chem, 2019) come the findings set out here.

Series [1] in a line: Cytotoxicity against African green monkey Vero cells after 72 hrs by Alamar Blue assay. The class given is cell-based. The conditions noted are these: chlorocebus sabaeus, read-out: ED50. The gist of the method:
(§1)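 Vero cells treated 72 h at 35 °C, 7% CO2, in quadruplicate wells, with untreated host-cell and DMSO toxicity controls. Alamar Blue was added at 10% of culture volume for 6 h at 35 °C, and absorbance read at 570 and 600 nm. Cytotoxicity was also scored by cell detachment under optical microscopy. Three biological replicates of 4 technical replicates each.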

Series [2] concerns Trypanosoma cruzi. The series can be described thus: Antitrypanosomal activity against tdTomato red expressing Trypanosoma cruzi CL amastigotes infected in gamma-irradiated African green monkey Vero cells assessed as inhibition of parasite growth at 1 uM after 72 hrs by fluorescence assay relative to untreated control. The class given is functional. The conditions noted are these: light or radiation study, read-out: GI.

Series [3] has as its system Vero. The series can be described thus: Cytotoxicity against African green monkey Vero cells at 20 uM after 72 hrs by Alamar Blue assay. The class given is cell-based. Conditions: chlorocebus sabaeus. In outline: as §1
In series [4] the test system is Trypanosoma cruzi. The series can be described thus: Antitrypanosomal activity against tdTomato red expressing Trypanosoma cruzi CL amastigotes infected in gamma-irradiated African green monkey Vero cells assessed as inhibition of parasite growth at 10 uM after 72 hrs by fluorescence assay relative to untreated control. The conditions noted are these: light or radiation study, read-out: GI. The class given is functional.

Series [5] has as its system Vero. The series is described as follows: Cytotoxicity against African green monkey Vero cells at 15 to 20 uM after 72 hrs by Alamar Blue assay. It is filed as cell-based. Conditions: chlorocebus sabaeus. The gist of the method:
as §1

For series [6], the system named is Trypanosoma cruzi. The series can be described thus: Antitrypanosomal activity against tdTomato red expressing Trypanosoma cruzi CL amastigotes infected in gamma-irradiated African green monkey Vero cells after 72 hrs by fluorescence assay. The conditions noted are these: light or radiation study, read-out: ED50 (the source's name). It is filed as functional. The gist of the method: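 Gamma-irradiated (2,000 Rads) Vero cells, 3.4 × 10^4/well in RPMI with 10% FBS, held overnight at 35 °C, 7% CO2. Infected 5 h with 3.4 × 10^5 tdTomato CL trypomastigotes/well, then washed. Compounds were serially diluted 1.56–25 µM in quadruplicate, with benznidazole reference at 0.39–6.25 µM. Fluorescence read 72 h post-infection. ED50 by non-linear regression, mean ± S.D. of 3 biological replicates.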

For series [7], the system named is Trypanosoma cruzi. The series can be described thus: Antitrypanosomal activity against tdTomato red expressing Trypanosoma cruzi CL amastigotes infected in gamma-irradiated African green monkey Vero cells assessed as inhibition of parasite growth at 6 uM after 72 hrs by fluorescence assay relative to untreated control. It is filed as functional, organism-based.

The source made the active and inactive calls. The calls are words filed in the database; no cut-off is given here. Bounds are passed on as bounds.

Consider `FC(F)(F)[Se]CCOc1cccc(Oc2ccccc2)c1`, for which the CC50 at 72 h in series [1] was more than 20 µM. The inhibition of growth at 1 µM in series [2] stood at 30.9%.
Take `N#C[Se]CCOc1ccccc1`: in series [3], the Activity result is recorded as “Toxic”.
In the case of `N#CSCCOc1ccccc1Oc1ccccc1`, the CC50 at 72 h in series [1] is more than 20 µM. Also, in series [4], the inhibition of growth at 10 µM turned out to be 33%.
For the molecule `FC(F)(F)SCCOc1ccc(Oc2ccccc2)cc1`, in series [1], the CC50 at 72 h was more than 20 µM. The inhibition of growth at 10 µM in series [4] was 12%.
For the molecule `O=C(Cn1ccnc1[N+](=O)[O-])NCc1ccccc1` [BENZNIDAZOLE], the CC50 at 72 h in series [1] was more than 10 µM.
For `N#CCCCOc1ccc(Oc2ccccc2)cc1`, in series [1], the CC50 at 72 h was more than 20 µM.
The same measure, in the same setting: then `N#CCCOc1ccc(Oc2ccccc2)cc1`, with more than 20 µM.
With `N#C[Se]CCOc1ccccc1Oc1ccccc1`, in series [1], the CC50 at 72 h is more than 20 µM. In series [4], the inhibition of growth at 10 µM was found to be 33%.
Turning to `N#C[Se]CCOc1ccc([N+](=O)[O-])cc1`, the Activity result in series [5] is recorded as “Toxic”.
On to `N#C[Se]CC1Cc2ccc(Oc3ccccc3)cc2O1` (racemic), for which the EC50 in series [6] stood at 0.0939 µM. Besides, the CC50 at 72 h in series [1] was more than 20 µM.
On the same counts, the results for `FC(F)(F)SCCOc1cccc(Oc2ccccc2)c1` are more than 10 µM and more than 20 µM.
Turning to `FC(F)(F)[Se]CCOc1ccc(Oc2ccccc2)cc1`, the EC50 in series [6] was more than 1 µM. The CC50 at 72 h in series [1] is more than 20 µM. Moreover, the inhibition of growth at 1 µM in series [2] stood at 6.7%.
Take `COc1ccc(OCC[Se]C#N)cc1`: in series [5], the Activity result is listed as “Toxic”. Besides, in series [7], the “growth inhibition (GI)” value is “inactive”.
